# Key:
# [1] = target: T1, Cytochrome P450 1A2 (Homo sapiens, UniProt P05177); assay: Inhibition of CYP1A2 (unknown origin); type: ADME
# T1 sequence (P05177 whole entry): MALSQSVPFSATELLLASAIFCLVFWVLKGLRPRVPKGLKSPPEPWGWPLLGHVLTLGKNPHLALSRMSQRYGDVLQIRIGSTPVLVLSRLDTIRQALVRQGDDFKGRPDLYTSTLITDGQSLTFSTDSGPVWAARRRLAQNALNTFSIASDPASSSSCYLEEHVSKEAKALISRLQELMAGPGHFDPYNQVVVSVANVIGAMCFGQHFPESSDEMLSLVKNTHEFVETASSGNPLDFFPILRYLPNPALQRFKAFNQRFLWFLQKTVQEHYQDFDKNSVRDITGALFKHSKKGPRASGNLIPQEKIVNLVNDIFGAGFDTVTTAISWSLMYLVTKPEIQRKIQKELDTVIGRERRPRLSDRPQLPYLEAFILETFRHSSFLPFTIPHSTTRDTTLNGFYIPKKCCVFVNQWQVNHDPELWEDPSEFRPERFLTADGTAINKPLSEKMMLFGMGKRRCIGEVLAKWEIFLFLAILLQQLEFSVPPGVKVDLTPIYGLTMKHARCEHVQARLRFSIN
# [2] = tested on: Rattus norvegicus; assay: Subacute toxicity in Sprague-Dawley rat assessed as effect on organ coefficients at 50 to 100 mg/kg, po administered once daily for 2 weeks; type: organism-based; conditions: in vivo, 336 h
# Method in brief: (§1)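 SD rats dosed orally once daily for two weeks at 50 mg/kg and 100 mg/kg. Subacute toxicity was assessed over the dosing period from survival rate, behaviour, food intake and organ coefficients.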
# [3] = tested on: Rattus norvegicus; assay: Subacute toxicity in Sprague-Dawley rat assessed as effect on food intake at 50 to 100 mg/kg, po administered once daily for 2 weeks; type: organism-based; conditions: in vivo, 336 h; method in brief: as §1
# [4] = target: T2, Solute carrier organic anion transporter family member 1B3 (Homo sapiens, UniProt Q9NPD5); assay: Inhibition of human OATP1B3; type: ADME
# T2 sequence (Q9NPD5 whole entry): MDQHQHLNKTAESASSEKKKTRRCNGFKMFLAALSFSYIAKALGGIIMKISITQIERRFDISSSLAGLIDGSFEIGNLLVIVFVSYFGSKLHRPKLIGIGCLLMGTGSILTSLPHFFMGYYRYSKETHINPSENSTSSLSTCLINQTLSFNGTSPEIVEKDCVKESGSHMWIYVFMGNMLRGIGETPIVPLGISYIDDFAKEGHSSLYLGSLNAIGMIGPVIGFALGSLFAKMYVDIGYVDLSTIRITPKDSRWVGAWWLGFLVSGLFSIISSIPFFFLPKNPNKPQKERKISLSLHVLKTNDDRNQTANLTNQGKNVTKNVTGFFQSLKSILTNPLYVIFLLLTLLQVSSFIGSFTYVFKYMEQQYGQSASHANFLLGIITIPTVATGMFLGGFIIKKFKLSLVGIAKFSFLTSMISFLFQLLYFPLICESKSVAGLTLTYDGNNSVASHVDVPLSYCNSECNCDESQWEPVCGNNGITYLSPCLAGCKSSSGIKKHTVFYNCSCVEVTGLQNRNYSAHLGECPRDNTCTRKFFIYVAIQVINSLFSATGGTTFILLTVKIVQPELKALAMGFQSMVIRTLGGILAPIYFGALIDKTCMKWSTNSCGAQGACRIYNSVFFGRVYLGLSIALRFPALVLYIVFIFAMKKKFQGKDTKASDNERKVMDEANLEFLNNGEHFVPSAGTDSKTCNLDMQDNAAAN
# [5] = target: Free fatty acid receptor 1 (Homo sapiens, UniProt O14842); assay: Agonist activity at GPR40 (unknown origin); type: functional
# Free fatty acid receptor 1, sequence (O14842 whole entry): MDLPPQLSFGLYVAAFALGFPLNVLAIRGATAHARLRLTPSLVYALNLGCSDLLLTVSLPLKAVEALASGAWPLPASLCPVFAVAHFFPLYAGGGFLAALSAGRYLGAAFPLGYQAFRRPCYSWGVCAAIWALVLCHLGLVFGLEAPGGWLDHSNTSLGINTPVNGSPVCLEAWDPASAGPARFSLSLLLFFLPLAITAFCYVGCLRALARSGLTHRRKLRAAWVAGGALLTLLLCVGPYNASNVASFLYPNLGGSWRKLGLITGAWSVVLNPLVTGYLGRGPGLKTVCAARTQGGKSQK
# Method in brief: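 Human GPR40 activity read by calcium mobilization to give EC50. Emax expressed relative to linoleic acid as 100%. Mean ± SD, n = 3.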
# [6] = target: Cytochrome P450 2D6 (Homo sapiens, UniProt P10635); assay: Inhibition of CYP2D6 (unknown origin); type: ADME
# Cytochrome P450 2D6, sequence (P10635 whole entry): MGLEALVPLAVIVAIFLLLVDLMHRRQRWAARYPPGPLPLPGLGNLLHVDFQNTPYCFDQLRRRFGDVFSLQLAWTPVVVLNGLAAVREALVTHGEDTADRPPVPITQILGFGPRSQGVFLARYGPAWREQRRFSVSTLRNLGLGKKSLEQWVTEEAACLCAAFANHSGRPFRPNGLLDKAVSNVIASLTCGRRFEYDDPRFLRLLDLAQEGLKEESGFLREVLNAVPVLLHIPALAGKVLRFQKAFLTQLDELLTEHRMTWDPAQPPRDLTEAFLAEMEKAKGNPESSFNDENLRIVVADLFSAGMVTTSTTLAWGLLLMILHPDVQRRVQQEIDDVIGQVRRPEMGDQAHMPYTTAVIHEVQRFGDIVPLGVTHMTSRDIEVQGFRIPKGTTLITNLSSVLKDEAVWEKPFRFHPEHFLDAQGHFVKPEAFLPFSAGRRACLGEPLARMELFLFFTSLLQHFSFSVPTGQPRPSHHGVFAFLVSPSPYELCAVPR
# [7] = Tmax in Sprague-Dawley rat at 3 mg/kg, po by LC-ESI-MS analysis; type: ADME, organism-based; conditions: in vivo
# Method in brief: (§2)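 SD rats dosed orally (3 or 10 mg/kg) or by intravenous injection (1 mg/kg). Plasma PK parameters derived per route: Cmax, AUC0-t, Tmax, t1/2 and F after oral dosing; CL, AUC0-t, MRT, t1/2 and Vdss after iv dosing. Mean ± SD from three independent experiments (n = 3).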
# [8] = Cmax in Sprague-Dawley rat at 3 mg/kg, po by LC-ESI-MS analysis; type: ADME, organism-based; design: dose 3 mg/kg, route oral; conditions: in vivo; method in brief: as §2
# [9] = target: Cytochrome P450 2C19 (Homo sapiens, UniProt P33261); assay: Inhibition of CYP2C19 (unknown origin); type: ADME
# Cytochrome P450 2C19, sequence (P33261 whole entry): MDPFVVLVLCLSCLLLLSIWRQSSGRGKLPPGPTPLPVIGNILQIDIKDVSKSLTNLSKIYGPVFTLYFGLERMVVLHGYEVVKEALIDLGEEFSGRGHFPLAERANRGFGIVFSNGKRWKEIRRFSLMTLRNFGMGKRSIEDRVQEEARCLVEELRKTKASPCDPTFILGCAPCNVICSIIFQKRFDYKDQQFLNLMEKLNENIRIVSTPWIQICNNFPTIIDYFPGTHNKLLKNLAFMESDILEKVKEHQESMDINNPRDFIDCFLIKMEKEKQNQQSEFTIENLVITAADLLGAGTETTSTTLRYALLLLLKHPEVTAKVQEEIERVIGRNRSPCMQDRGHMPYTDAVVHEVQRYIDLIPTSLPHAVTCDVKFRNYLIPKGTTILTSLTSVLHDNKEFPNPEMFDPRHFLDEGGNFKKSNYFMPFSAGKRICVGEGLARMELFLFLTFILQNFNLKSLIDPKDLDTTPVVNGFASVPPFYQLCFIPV
# [10] = target: T3, Solute carrier organic anion transporter family member 1B1 (Homo sapiens, UniProt Q9Y6L6); assay: Inhibition of human OATP1BA
# T3 sequence (Q9Y6L6 whole entry): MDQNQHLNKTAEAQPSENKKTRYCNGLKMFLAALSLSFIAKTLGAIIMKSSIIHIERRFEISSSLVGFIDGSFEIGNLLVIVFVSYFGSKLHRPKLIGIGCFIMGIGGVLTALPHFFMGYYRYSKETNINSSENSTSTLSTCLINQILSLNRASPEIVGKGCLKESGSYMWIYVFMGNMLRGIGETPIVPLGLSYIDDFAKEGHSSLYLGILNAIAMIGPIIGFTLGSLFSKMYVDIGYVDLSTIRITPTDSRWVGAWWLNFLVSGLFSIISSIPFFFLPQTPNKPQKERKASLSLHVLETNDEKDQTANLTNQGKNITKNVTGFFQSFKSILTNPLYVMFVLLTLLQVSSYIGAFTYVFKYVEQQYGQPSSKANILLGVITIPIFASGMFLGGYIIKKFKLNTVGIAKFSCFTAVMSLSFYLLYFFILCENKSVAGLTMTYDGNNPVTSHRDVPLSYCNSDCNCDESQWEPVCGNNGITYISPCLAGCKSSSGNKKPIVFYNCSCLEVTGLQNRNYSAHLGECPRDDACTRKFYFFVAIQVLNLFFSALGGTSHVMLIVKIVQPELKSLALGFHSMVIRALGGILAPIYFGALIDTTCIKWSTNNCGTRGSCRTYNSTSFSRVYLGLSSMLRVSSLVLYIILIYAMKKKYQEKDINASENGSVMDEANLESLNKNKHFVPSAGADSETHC
# [11] = Elimination half life in Sprague-Dawley rat at 10 mg/kg, po by LC-ESI-MS analysis; type: ADME, organism-based; conditions: in vivo, read-out: beta t1/2 (converted); method in brief: as §2
# [12] = Elimination half life in Sprague-Dawley rat at 1 mg/kg, iv by LC-ESI-MS analysis; type: ADME, organism-based; conditions: in vivo, read-out: beta t1/2 (converted); method in brief: as §2
# [13] = Tmax in Sprague-Dawley rat at 10 mg/kg, po by LC-ESI-MS analysis; type: ADME, organism-based; conditions: in vivo; method in brief: as §2
structure (smiles),measurement,setting,value
CC#C[C@@H](CC(=O)O)c1ccc(OC[C@H]2COc3ccc(Cl)cc3O2)cc1,IC50,[1],> 100 µM
same,Activity,[2],Non-Toxic
same,Activity,[3],Non-Toxic
same,IC50,[4],39.5 µM
same,EC50,[5],0.046 µM
same,IC50,[6],> 100 µM
same,Tmax,[7],3 h
same,Cmax,[8],9310 ng/mL
same,IC50,[9],> 100 µM
same,IC50,[10],> 100 µM
same,half-life,[11],25.7 h
same,half-life,[12],13.2 h
same,Tmax,[13],4 h
